Measured values reported in ChEMBL document CHEMBL1150133, “New saponins from the starfish Certonardoa semiregularis” (J Nat Prod, 2002).
Values after ≈ are worked out from the molar mass of the structure shown.

Tests used:
[1] = test system: Human alphaherpesvirus 1; assay: Antiviral activity against HSV1 F infected in african green monkey Vero cells assessed as inhibition of virus-induced cytopathic effect after 3 days by MTT assay; type: functional, organism-based; settings: Human alphaherpesvirus 1, F, 72 h
Procedure, shortened: (§1)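 Confluent Vero cells were infected at 100 CCID50 per well, or mock-infected, with 1 h adsorption at 37 °C. Compound in DMEM/2% FBS was added in duplicate per concentration, followed by 3 days at 37 °C. Viability was read by MTT, and EC50 for CPE inhibition and CC50 for cytocidal effect were calculated.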

[2] = Cytotoxicity against human MT4 cells after 5 days by MTT assay; type: cell-based
Procedure, shortened: (§2)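 MT-4 cells (RPMI 1640/10% FBS), HIV-infected or mock-infected, were plated with 2× concentrated test samples and kept 5 days at 37 °C. Cells were inspected microscopically, then MTT was added for 1 h, dissolved in acidified 2-propanol, and read at 540 nm (690 nm reference). EC50 (50% protection) came from infected wells and CC50 (50% viability loss) from mock-infected wells.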

[3] = test system: Human immunodeficiency virus 1; assay: Antiviral activity against HIV1 3B infected in human MT4 cells assessed as inhibition of virus-induced cytopathic effect after 5 days by MTT assay; type: functional, organism-based; settings: Human immunodeficiency virus 1, 3B, MT4, 120 h; procedure, shortened: as §2
[4] = test system: Coxsackievirus B3; assay: Antiviral activity against Coxsackievirus B3 Nancy infected in human HeLa assessed as inhibition of virus-induced cytopathic effect after 2 days by MTT assay; type: functional, organism-based; settings: Enterovirus B, 48 h
Procedure, shortened: (§3)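 In HeLa cells, virus-induced CPE inhibition was run with infected or mock-infected wells, 30 min virus adsorption, and compound in DMEM/2% FBS in duplicate per concentration. After 2 days at 37 °C, MTT read-out gave EC50 from infected wells and CC50 from mock-infected wells.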

[5] = test system: Vesicular stomatitis Indiana virus; assay: Antiviral activity against Vesicular stomatitis Indiana virus infected in human HeLa assessed as inhibition of virus-induced cytopathic effect after 2 days by MTT assay; type: functional, organism-based; settings: 48 h
Procedure, shortened: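 CPE-inhibition assay with VSV strain Indiana (stock grown in HeLa cells) on confluent HeLa cells (DMEM/5% FBS, gentamycin) in 96-well plates. Infection at 100 CCID50 per well with 30 min adsorption at 37 °C, then the compound in DMEM/2% FBS, duplicate wells per concentration, 2 days at 37 °C. Viability read by MTT; EC50 is the concentration giving 50% protection. Mock-infected wells gave CC50.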

[6] = test system: Encephalomyocarditis virus; assay: Antiviral activity against Encephalomyocarditis virus EMC infected in human HeLa assessed as inhibition of virus-induced cytopathic effect after 2 days by MTT assay; type: functional, organism-based; settings: Cardiovirus A, 48 h; procedure, shortened: as §3
[7] = Cytotoxicity against african green monkey Vero cells after 3 days by MTT assay; type: cell-based; settings: chlorocebus sabaeus; procedure, shortened: as §1
[8] = test system: Human immunodeficiency virus 2; assay: Antiviral activity against HIV2 ROD infected in human MT4 cells assessed as inhibition of virus-induced cytopathic effect after 5 days by MTT assay; type: functional, organism-based; settings: Human immunodeficiency virus 2, ROD, MT4, 120 h; procedure, shortened: as §2
[9] = Cytotoxicity against human HeLa cells after 2 days by MTT assay; type: cell-based; procedure, shortened: as §3
[10] = test system: Human alphaherpesvirus 2; assay: Antiviral activity against HSV2 MS infected in african green monkey Vero cells assessed as inhibition of virus-induced cytopathic effect after 3 days by MTT assay; type: functional, organism-based; settings: Human alphaherpesvirus 2, MS, 72 h; procedure, shortened: as §1

Row | SMILES | EC50 [1] [µg/mL] | CC50 at 120 h [2] [µg/mL] | EC50 [3] [µg/mL] | EC50 [4] [µg/mL] | EC50 [5] [µg/mL] | EC50 [6] [µg/mL] | CC50 at 72 h [7] [µg/mL] | EC50 [8] [µg/mL] | CC50 at 48 h [9] [µg/mL] | EC50 [10] [µg/mL]
1 | CO[C@H]1[C@H](O[C@H]2[C@H](O[C@@H](CC[C@@H](C)[C@H]3C[C@@H](O)[C@@H]4[C@]3(C)CC[C@@H]3[C@@]5(C)CC[C@H](O)[C@H](O)[C@@H]5[C@@H](OS(=O)(=O)[O-])C[C@]34O)C(C)C)O[C@H](CO)[C@@H]2O)OC[C@@H](OC)[C@@H]1O.[Na+] [CERTONARDOSIDE G] | > 100 | > 100 | > 100 | > 100 | > 100 | > 100 | > 100 | > 100 | > 100 | > 100
2 | C=C(CC[C@@H](C)[C@H]1C[C@@H](O)[C@@H]2[C@]1(C)CC[C@@H]1[C@@]3(C)CC[C@H](O)C[C@@H]3[C@@H](O)C[C@]12O)C(C)CO[C@@H]1OC[C@@H](O)[C@H](OS(=O)(=O)[O-])[C@H]1O[C@@H]1OC[C@@H](O)[C@H](O)[C@H]1OC.[Na+] (some centres undefined) [CERTONARDOSIDE C] | > 97.5 | 1.4 | > 1.4 | > 100 | > 100 | > 100 | 97.5 | > 1.4 | > 100 | > 97.5
3 | C=C(CC[C@@H](C)[C@H]1C[C@@H](O)[C@@H]2[C@]1(C)CC[C@@H]1[C@@]3(C)CC[C@H](O)[C@H](O)[C@@H]3[C@@H](O)C[C@]12O)C(C)CO[C@@H]1OC[C@@H](O)[C@H](O)[C@H]1O[C@@H]1OC[C@@H](O)[C@H](O)[C@H]1OC (some centres undefined) [ACODONTASTEROSIDE G] | 86.1 (≈ 113 µM) | 42.5 (≈ 56 µM) | > 42.5 | > 51.5 | > 51.5 | > 51.5 | > 100 | > 42.5 | 51.5 (≈ 67.9 µM) | 94.5 (≈ 125 µM)
4 | O=c1[nH]cnc2c1ncn2[C@H]1CC[C@@H](CO)O1 [DIDANOSINE] |  | > 100 | 2.1 (≈ 8.89 µM) |  |  |  |  | 11 (≈ 46.6 µM) |  | 
5 | CO[C@H]1[C@H](O[C@H]2[C@H](OC[C@@H](C)[C@H](C)/C=C/[C@@H](C)[C@H]3C[C@@H](O)[C@@H]4[C@]3(C)CC[C@@H]3[C@@]5(C)CC[C@H](O)[C@H](O)[C@@H]5[C@@H](O)C[C@]34O)OC[C@@H](O)[C@@H]2OS(=O)(=O)[O-])OC[C@@H](O)[C@@H]1O.[Na+] [CERTONARDOSIDE D] | > 79.9 | > 100 | > 100 | > 100 | > 100 | > 100 | 79.9 | > 100 | > 100 | > 79.9
6 | Nc1ccn([C@H]2CC[C@@H](CO)O2)c(=O)n1 [ZALCITABINE] |  | 11 (≈ 52.1 µM) | 0.1 (≈ 0.473 µM) |  |  |  |  | 0.1 (≈ 0.473 µM) |  | 
7 | NC(=O)c1ncn([C@@H]2O[C@H](CO)[C@@H](O)[C@H]2O)n1 [RIBAVIRIN] |  |  |  | 236 (≈ 968 µM) | 13.7 (≈ 56.1 µM) | 27.2 (≈ 111 µM) |  |  | 300 (≈ 1230 µM) | 
8 | CO[C@H]1[C@H](O[C@H]2[C@H](O[C@@H](CC[C@@H](C)[C@H]3C[C@@H](O)[C@@H]4[C@]3(C)CC[C@@H]3[C@@]5(C)CC[C@H](O)[C@H](O)[C@@H]5[C@@H](O)C[C@]34O)C(C)C)O[C@H](CO)[C@@H]2O)OC[C@@H](OC)[C@@H]1O [CERTONARDOSIDE F] | > 100 | 39.7 (≈ 52.2 µM) | > 39.7 | > 64.8 | > 64.8 | > 64.8 | > 100 | > 39.7 | 64.8 (≈ 85.2 µM) | > 100
9 | CO[C@@H]1CO[C@@H](OCC[C@@H](CC[C@@H](C)[C@H]2[C@@H](O)[C@@H](O)[C@H]3[C@@H]4C[C@H](OS(=O)(=O)[O-])[C@H]5[C@@H](O)[C@@H](O)CC[C@]5(C)[C@H]4CC[C@]23C)C(C)C)[C@H](O)[C@H]1O.[Na+] [CERTONARDOSIDE K] | 97.8 | > 100 | > 100 | > 57.9 | > 57.9 | > 57.9 | > 100 | > 100 | 57.9 | 82.1
10 | Cc1cn([C@H]2C[C@H](N=[N+]=[N-])[C@@H](CO)O2)c(=O)[nH]c1=O [ZIDOVUDINE] |  | 1.9 (≈ 7.11 µM) | 0.001 (≈ 0.00374 µM) |  |  |  |  | 0.007 (≈ 0.0262 µM) |  | 
11 | Nc1ccn([C@@H]2O[C@H](CO)[C@@H](O)[C@@H]2O)c(=O)n1 [CYTARABINE] | 1.6 (≈ 6.58 µM) |  |  |  |  |  | 4.8 (≈ 19.7 µM) |  |  | 3 (≈ 12.3 µM)
12 | CO[C@H]1[C@H](O[C@H]2[C@H](O[C@@H](CC[C@@H](C)[C@H]3C[C@@H](O)[C@H]4[C@@H]5C[C@H](O)[C@H]6[C@@H](O)[C@@H](O)CC[C@]6(C)[C@H]5CC[C@@]43C)C(C)C)O[C@H](CO)[C@@H]2O)OC[C@@H](OC)[C@@H]1O [CERTONARDOSIDE I] | > 100 | 42.5 (≈ 57.1 µM) | > 42.5 | > 59.9 | > 59.9 | > 59.9 | > 100 | > 42.5 | 59.9 (≈ 80.4 µM) | > 100
13 | Nc1nc2c(ncn2COCCO)c(=O)[nH]1 [ACYCLOVIR] | 0.8 (≈ 3.55 µM) |  |  |  |  |  | > 10 |  |  | 2.4 (≈ 10.7 µM)
14 | C=C(CC[C@@H](C)[C@H]1C[C@@H](O)[C@@H]2[C@]1(C)CC[C@@H]1[C@@]3(C)CC[C@H](O)[C@H](O)[C@@H]3[C@@H](O)C[C@]12O)C(C)CO[C@@H]1OC[C@@H](O)[C@H](OS(=O)(=O)[O-])[C@H]1O[C@@H]1OC[C@@H](O)[C@H](O)[C@H]1OC.[Na+] (some centres undefined) [CERTONARDOSIDE A] | > 100 | 6.8 | > 6.8 | > 100 | > 100 | > 100 | > 100 | > 6.8 | > 100 | > 100
15 | CO[C@@H]1CO[C@@H](OCC[C@@H](CC[C@@H](C)[C@H]2[C@@H](O)[C@@H](O)[C@@H]3[C@]2(C)CC[C@@H]2[C@@]4(C)CC[C@H](O)[C@H](O)[C@@H]4[C@@H](OS(=O)(=O)[O-])C[C@]23O)C(C)C)[C@H](O)[C@H]1O.[Na+] [CERTONARDOSIDE J] | 81.1 | 67.4 | > 67.4 | > 58.8 | > 58.8 | > 58.8 | > 100 | > 67.4 | 58.8 | 82.3
